ChEMBL document CHEMBL4130569, “Structure Optimization of Aloperine Derivatives as HIV-1 Entry Inhibitors” (ACS Med Chem Lett, 2017)
Calls of active or inactive are those of the source. The calls are words filed in the database; no cut-off is given here.

Assays:
[1] = Cytotoxicity in human MT4 cells assessed as reduction of cell viability incubated for 3 days by CytoTox-Glo cytotoxicity assay; format: cell-based
[2] = system: Human immunodeficiency virus 1; test: Antiviral activity against HIV1 NL4-3 infected in human MT4 cells after 3 days by luciferase reporter gene assay; format: functional, organism-based; conditions: Human immunodeficiency virus 1, NL4-3, MT4, 72 h
Influenza A virus = test: Antiviral activity against Influenza A virus (A/Puerto Rico/8/1934(H1N1)) infected in MDCK cells assessed as inhibition of virus-induced cytopathic effect incubated for 48 hrs by Cell-titer-Glo assay; format: functional, organism-based
[3] = Cytotoxicity in MDCK cells assessed as reduction of cell viability incubated for 2 days by CytoTox-Glo cytotoxicity assay; format: cell-based, Canis lupus familiaris; conditions: dog
[4] = biological target: Envelope glycoprotein gp160 (Human immunodeficiency virus 1) (UniProt Q6QLK5); test: Induction of conformational changes in HIV1 NLDH120 envelope glycoprotein gp120 transfected in COS cells assessed as increase in gp120 binding of monoclonal antibody 17b at 10 uM after 48 hrs by FACS; format: cell-based
[5] = system: Human immunodeficiency virus 1; test: Inhibition of HIV1-mediated cellular entry in HIV1 NL4-3 VPR-GFP infected human TZM-bl cells incubated for 2 hrs by confocal microscopy; format: functional, organism-based
Summary of the method: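 TZM-bl cells were infected with NL4-3/Vpr-GFP virus, with or without test compound at 1 µM, for 2 h. Nuclei were stained with DAPI 2 h post infection, and confocal microscopy imaged GFP. Cytosolic GFP dispersal marked entry; GFP puncta marked virus arrested at the cell or endosomal membrane. Uninfected DAPI-stained cells served as background.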

[6] = Selectivity index, ratio of CC50 for human MT4 cells […] NL4-3 infected in human MT4 cells; format: toxicity, cell-based; conditions: MT4 cells and HIV1 NL4-3 infected MT4 cells, read-out: Ratio CC50/EC50
[7] = system: Human immunodeficiency virus 1; test: Potency index, ratio of EC50 for aloperine to EC50 for test compound for antiviral activity against HIV1 NL4-3 infected in human MT4 cells after 3 days by luciferase reporter gene assay; format: functional
[8] = Selectivity index, ratio of EC50 for antiviral activity against influenza A virus (A/Puerto Rico/8/1934(H1N1)) infected in MDCK cells to EC50 for antiviral activity against HIV1 NL4-3 infected in human MT4 cells

Sequence of Envelope glycoprotein gp160 (Human immunodeficiency virus 1) (Q6QLK5 1-814): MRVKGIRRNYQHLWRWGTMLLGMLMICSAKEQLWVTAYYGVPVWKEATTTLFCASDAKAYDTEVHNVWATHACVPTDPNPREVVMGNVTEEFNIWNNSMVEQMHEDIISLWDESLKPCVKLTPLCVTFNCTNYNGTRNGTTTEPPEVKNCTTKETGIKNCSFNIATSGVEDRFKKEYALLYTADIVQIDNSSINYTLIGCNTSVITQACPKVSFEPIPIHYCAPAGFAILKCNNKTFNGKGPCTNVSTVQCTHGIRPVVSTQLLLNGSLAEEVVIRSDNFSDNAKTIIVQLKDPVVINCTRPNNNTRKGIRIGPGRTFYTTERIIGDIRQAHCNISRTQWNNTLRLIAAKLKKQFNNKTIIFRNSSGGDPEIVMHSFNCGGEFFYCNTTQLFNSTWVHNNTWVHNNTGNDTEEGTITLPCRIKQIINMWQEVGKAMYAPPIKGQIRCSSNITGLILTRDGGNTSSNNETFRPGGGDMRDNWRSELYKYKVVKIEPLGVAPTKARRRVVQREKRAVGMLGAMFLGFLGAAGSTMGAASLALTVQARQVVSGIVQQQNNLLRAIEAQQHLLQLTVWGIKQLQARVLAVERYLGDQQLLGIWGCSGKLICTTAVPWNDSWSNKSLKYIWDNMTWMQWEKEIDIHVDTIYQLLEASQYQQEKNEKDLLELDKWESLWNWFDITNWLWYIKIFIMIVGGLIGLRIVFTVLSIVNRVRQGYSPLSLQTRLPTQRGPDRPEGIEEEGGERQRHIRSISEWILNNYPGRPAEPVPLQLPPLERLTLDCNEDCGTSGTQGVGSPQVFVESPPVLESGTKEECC

Structure (SMILES)	CC50 at 72 h [1] [µM]	EC50 [2] [µM]	also measured
CC(C)(C)c1ccc(CC(=O)NCCCCN2CCCC3=C[C@H]4C[C@H](CN5CCCC[C@H]45)[C@@H]32)cc1	> 40	2.09	
O=C(NCCCCN1CCCC2=C[C@H]3C[C@H](CN4CCCC[C@H]34)[C@@H]21)C1CCC(F)(F)CC1	> 40	2.44	
O=C(Cc1ccc(C(F)(F)F)cc1)NCCCCN1CCCC2=C[C@H]3C[C@H](CN4CCCC[C@H]34)[C@@H]21	> 40	0.81	EC50 (Influenza A virus; mdck): Not Active; CC50 at 48 h [3]: > 80 µM
O=C(Cc1ccc(S(=O)(=O)C(F)(F)F)cc1)NCCCCN1CCCC2=C[C@H]3C[C@H](CN4CCCC[C@H]34)[C@@H]21	28.8	0.12	EC50 (Influenza A virus; mdck): Not Active; Activity [4]: Active; inhibition [5]: Active; selectivity ratio [6]: 240; Ratio EC50 [7]: 15; CC50 at 48 h [3]: > 80 µM
O=C(NCCCCN1CCCC2=C[C@H]3C[C@H](CN4CCCC[C@H]34)[C@@H]21)c1ccc(CNS(=O)(=O)C(F)(F)F)cc1	> 40		
O=C(NCCCCN1CCCC2=C[C@H]3C[C@H](CN4CCCC[C@H]34)[C@@H]21)C(=O)c1ccc(C(F)(F)F)cc1	> 40	0.99	EC50 (Influenza A virus; mdck): Not Active; CC50 at 48 h [3]: > 80 µM
O=C(NCCCCN1CCCC2=C[C@H]3C[C@H](CN4CCCC[C@H]34)[C@@H]21)c1ccc(-c2cccs2)cc1	16.2	> 3	
O=C(Cc1ccc(S(=O)(=O)C(F)(F)F)cc1)NCCCCN1CCC[C@@H]2C[C@H]3C[C@H](CN4CCCC[C@H]34)[C@@H]21	> 40	> 3	
CS(=O)(=O)c1ccc(CC(=O)NCCCCN2CCCC3=C[C@H]4C[C@H](CN5CCCC[C@H]45)[C@@H]32)cc1	> 40	> 3	
O=C(Cc1ccc(S(=O)(=O)CC(F)(F)F)cc1)NCCCCN1CCCC2=C[C@H]3C[C@H](CN4CCCC[C@H]34)[C@@H]21	> 40	> 3	
O=C(NCCCCN1CCCC2=C[C@H]3C[C@H](CN4CCCC[C@H]34)[C@@H]21)c1ccc(S(=O)(=O)C(F)(F)F)cc1	> 40	0.55	EC50 (Influenza A virus; mdck): Not Active; CC50 at 48 h [3]: > 80 µM
C1=C2CCCN[C@H]2[C@@H]2C[C@H]1[C@H]1CCCCN1C2	> 86		Ratio EC50 [8]: 7; CC50 at 48 h [3]: > 80 µM
O=C(Cc1ccc(OC(F)(F)F)cc1)NCCCCN1CCC[C@@H]2C[C@H]3C[C@H](CN4CCCC[C@H]34)[C@@H]21	> 40	2.8	
O=C(NCCCCN1CCCC2=C[C@H]3C[C@H](CN4CCCC[C@H]34)[C@@H]21)c1ccc2c(c1)OCO2	> 40	> 3	
O=C(Cc1ccc(SC(F)(F)F)cc1)NCCCCN1CCCC2=C[C@H]3C[C@H](CN4CCCC[C@H]34)[C@@H]21	23.8	0.18	EC50 (Influenza A virus; mdck): Not Active; CC50 at 48 h [3]: 45.1 µM
CC(C)(C)c1ccc(C(=O)NCCCCN2CCCC3=C[C@H]4C[C@H](CN5CCCC[C@H]45)[C@@H]32)cc1	12.9	2.15	

Structure (SMILES)	CC50 at 72 h [1] [µM]	EC50 [2] [µM]	also measured
O=C(Cc1ccc(S(=O)(=O)C(F)(F)F)cc1)NCCCCN1CCC[C@H]2C[C@H]3C[C@H](CN4CCCC[C@H]34)[C@@H]21	> 40	> 3	
O=C(NCCCCN1CCCC2=C[C@H]3C[C@H](CN4CCCC[C@H]34)[C@@H]21)c1ccc(-c2ccsc2)cc1	21.2	1.32	
O=C(Cc1ccc(Br)cc1)NCCCCN1CCCC2=C[C@H]3C[C@H](CN4CCCC[C@H]34)[C@@H]21	> 40	1.32	
O=C(CCc1ccc(OC(F)(F)F)cc1)NCCCCN1CCCC2=C[C@H]3C[C@H](CN4CCCC[C@H]34)[C@@H]21	> 40	> 3	
O=S(=O)(Cc1ccc(OC(F)(F)F)cc1)NCCCCN1CCCC2=C[C@H]3C[C@H](CN4CCCC[C@H]34)[C@@H]21	35.7	> 3	
O=C(Cc1ccc(OC(F)(F)F)cc1)NCCCCN1CCC[C@H]2C[C@H]3C[C@H](CN4CCCC[C@H]34)[C@@H]21	> 40	1.5	
O=C(Cc1ccc(OC(F)(F)F)cc1)NCCCCN1CCCC2=C[C@H]3C[C@H](CN4CCCC[C@H]34)[C@@H]21			EC50 (Influenza A virus; Influenza A virus, A/Puerto Rico/8/1934(H1N1), MDCK, 48 h, read-out: EC50): 18.9 µM; CC50 at 48 h [3]: > 80 µM
O=C(Cc1ccc([S+]([O-])C(F)(F)F)cc1)NCCCCN1CCCC2=C[C@H]3C[C@H](CN4CCCC[C@H]34)[C@@H]21 (some centres not stated)	> 40	1.67	
O=C(NCCCCN1CCCC2=C[C@H]3C[C@H](CN4CCCC[C@H]34)[C@@H]21)C1CCC(C(F)(F)F)CC1 (some centres not stated)	> 40	> 3	
O=C(NCCCCN1CCCC2=C[C@H]3C[C@H](CN4CCCC[C@H]34)[C@@H]21)c1ccc(S(=O)(=O)F)cc1	38.5		
O=C(NCCCCN1CCCC2=C[C@H]3C[C@H](CN4CCCC[C@H]34)[C@@H]21)c1ccc(C(F)(F)F)c(F)c1	> 40	2.22	
O=C(Cc1ccc2c(c1)OCO2)NCCCCN1CCCC2=C[C@H]3C[C@H](CN4CCCC[C@H]34)[C@@H]21	> 40	> 3	
O=S(=O)(NCCCCN1CCCC2=C[C@H]3C[C@H](CN4CCCC[C@H]34)[C@@H]21)c1ccc(OC(F)(F)F)cc1	> 40	> 3	
O=C(CC1CCC(F)(F)CC1)NCCCCN1CCCC2=C[C@H]3C[C@H](CN4CCCC[C@H]34)[C@@H]21	> 40	1.94	
O=C(NCCCCN1CCCC2=C[C@H]3C[C@H](CN4CCCC[C@H]34)[C@@H]21)c1ccc(C(=O)c2ccccc2)cc1	> 40	0.97	EC50 (Influenza A virus; mdck): Not Active; CC50 at 48 h [3]: 31.6 µM
